Measurements: paper PMC5888399 (The FASEB Journal, 2017)
Where two headings read alike, the source gives them in different places. Marks after values point to notes of the source that are not given here.

What was measured:
[1] = tested on: young mdx mice; conditions: short term (2 wk) treatment; cited from earlier work
[2] = tested on: exercised mdx mice; assay: Forelimb grip strength; type: in vivo, mouse; conditions: for Percentage change in normalized forelimb grip strength: vs mdx vehicle
Method in brief: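 Mice were treadmill-exercised to unmask the phenotype. Forelimb grip force was measured weekly with a grip strength meter, at least 48 h after the last treadmill session: at UNIBA in phase 1 (4 wk), and at UNIBA and AGA in phase 2 (12 wk). Values were normalized to body weight. Outputs were percentage change vs WT or mdx vehicle and recovery score relative to the WT–mdx difference.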

[3] = tested on: exercised mdx mice; assay: Hindlimb grip strength; type: in vivo, mouse; conditions: 12 wk, AGA
Method in brief: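 In the 12-wk phase 2 study at AGA, treadmill-exercised mice had hindlimb grip force measured weekly with a grip strength meter, at least 48 h after the last treadmill session. Dosing was via drinking water at 10 or 50 mg/kg per day, with spring water as vehicle.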

[4] = tested on: DIA muscle of mdx mice; type: in vivo, mouse
[5] = tested on: EDL muscle of mdx mice; type: in vivo, mouse; conditions: for % change EDL twitch force: vs mdx vehicle
[6] = tested on: mdx EDL muscle fibers; type: in vivo, mouse; conditions: 4 wk
[7] = tested on: FDB muscle fibers of mdx mice; assay: Fura-2 microfluorescence, resting cytosolic Ca2+ in isolated FDB myofibers; type: in vivo, mouse; conditions: 4 wk
Method in brief: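 FDB muscles were dissected after 4 wk of drinking-water dosing. Myofibers were isolated enzymatically in Ringer's with 0.8–1 mg/ml collagenase type XI-S for 45 min at 37°C, under constant agitation and O2 flux. Resting cytosolic Ca2+ was then measured by fura-2 microfluorescence (UNIBA).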

[8] = tested on: Ca2+-dependent calpains; assay: Calpain activity in DIA muscle lysates; type: in vivo, mouse; conditions: treated groups, 4 wk, not significant
[9] = tested on: DIA and GC muscles of mdx mice; assay: Histologic evaluation; type: in vivo, mouse; conditions: for Change in % damaged, total damaged gastrocnemius (%) / CNFs in DIA / Change in % damaged, total damaged DIA (%): 12 wk; for Change in % damaged, total damaged gastrocnemius (%) / Change in % damaged, total damaged DIA (%): vs mdx vehicle; for CNFs in DIA: vehicle 72.3 ± 1.6
Method in brief: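 Diaphragm and left gastrocnemius were frozen in isopentane cooled in N2 (AGA) or paraffin-fixed (UNIBA). Sections of 6–10 μm were H&E-stained. Scored items: inflammation, degeneration, regeneration, centronucleated and normal fibers, and total damaged area. Five random images were taken per section, with blinded analysis on at least 6 animals per group.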

[10] = tested on: creatine kinase (CK); assay: CK serum levels; type: in vivo, mouse
Method in brief: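 Serum was taken from blood drawn by cardiac puncture. CK was measured spectrophotometrically with a diagnostic kit. Mice received drinking-water dosing of 10 or 50 mg/kg per day, with spring water as vehicle.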

[11] = tested on: RyR1, FKB1α, UTRN, MIOG, FSTN, BNIP3, TGF-β, CYBB; assay: Real-time PCR gene expression in GC muscle; type: in vivo, mouse
Method in brief: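 Total RNA was extracted from gastrocnemius (UNIBA) and reverse-transcribed at 25°C for 10 min, 42°C for 50 min and 70°C for 15 min. TaqMan real-time PCR used 8 ng cDNA per reaction, singleplex, in triplicate. Targets were RyR1, FKBP1α, utrophin, myogenin, follistatin, BNIP3, TGF-β and CYBB, normalized to GAPDH.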

[12] = S48168 plasma and GC muscle levels; type: in vivo, mouse; conditions: for Skeletal muscle (GC) concentration (mean) / Plasma concentration (mean): AGA; for Plasma concentration (mean): 20–30 min after drinking water withdrawn; for concentration at 2 h: mdx, mouse, oral, UNIBA
Method in brief: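 Drug levels in plasma and gastrocnemius were measured by LC-MS/MS (ESI+, PFP column) after protein precipitation on phospholipid-removal plates, with a stable-isotope-labelled internal standard. In phase 2, blood was collected 20–30 min (AGA) or 2 h (UNIBA) after drinking water was withdrawn, following 12 wk of dosing at 10 or 50 mg/kg per day.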

[13] = Body weight, organ and muscle mass; type: in vivo, mouse
Method in brief: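 mdx and WT mice given test compound in spring water (vehicle) ad libitum, targeting 10 or 50 mg/kg per day. Dose was calculated from weekly water volume per cage divided by animals and normalized to mean body weight. Body weight was tracked over 4 or 12 wk of treatment. Data are means ± sem. WT vs mdx vehicle was compared by unpaired t test; doses vs mdx vehicle by 1-way ANOVA with Dunnett's test.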

[14] = tested on: PKA-phosphorylated RyR channels in SR vesicles from either cardiac or skeletal muscles; assay: Calstabin rebinding to RyR channels in SR vesicles; type: binding; conditions: data not shown
[15] = Oral bioavailability; type: in vivo; conditions: data not shown
[16] = 50 mg/kg per day, 4 wk, not significant

SMILES: COc1ccc2c(c1)CN(C)CCS2 [S107]
- Muscle function in young mdx mice [1]: improved muscle function

SMILES: COc1ccc2c(c1)CN(Cc1ccc(C(=O)O)cc1)CCS2 [S48168/ARM210]
- Normalized forelimb grip strength vs mdx vehicle ([2]; 10 mg/kg per day, 12 wk, AGA): no statistically significant effect
- Recovery score, normalized forelimb force ([2]; 10 mg/kg, week 12, UNIBA): 35%
- Normalized forelimb force ([2]; 10 mg/kg, week 12, UNIBA, vehicle 4.06 ± 0.20): 5 ± 0.23 KGF/kg
- Percentage change in normalized forelimb grip strength ([2]; 10 mg/kg/d, 12 wk, AGA): +3%
- Normalized forelimb grip strength ([2]; 50 mg/kg per day, 12 wk, AGA, vehicle 3.62 ± 0.14): 3.99 ± 0.15 KGF/kg
- Recovery score, absolute forelimb strength ([2]; 50 mg/kg per day, W4, phase 1 UNIBA): 70%
- Recovery score, normalized forelimb force ([2]; 50 mg/kg, week 12, UNIBA): 12%
- Percentage change in normalized forelimb grip strength ([2]; 50 mg/kg/d, 12 wk, AGA): +10** %
- Percentage change in normalized forelimb grip strength ([2]; 50 mg/kg/d, 12 wk, UNIBA): +8%
- Normalized hindlimb grip strength ([3]; 50 mg/kg per day): statistically significant ameliorative effect
- Absolute hindlimb grip strength vs mdx vehicle ([3]; treatment groups): no differences
- % change DIA twitch force ([4]; 10 mg/kg per day, 12 wk, UNIBA, vs mdx vehicle): +2%
- DIA specific tetanic force vs mdx vehicle ([4]; 50 mg/kg per day, 4 wk): significantly higher
- DIA force–frequency relationship vs mdx vehicle ([4]; 50 mg/kg per day, 4 wk, 120 and 140 Hz): significantly higher values
- DIA fatigue and recovery from fatigue ([4]; any dose level, 4 wk): no effect
- % change EDL twitch force ([5]; 10 mg/kg per day, 12 wk, AGA): −2%
- % change EDL twitch force ([5]; 10 mg/kg per day, 12 wk, UNIBA): −1%
- % change EDL twitch force ([5]; 50 mg/kg per day, 12 wk, AGA): +6%
- EDL stiffness ([5]; 50 mg/kg per day, 12 wk, UNIBA): slight but not significant amelioration
- EDL fatigue-related decline in force and recovery from fatigue vs mdx vehicle ([5]; 12 wk, data not shown): no differences
- EDL muscle-contraction kinetics (time to peak, half relaxation time) ([5]; 12 wk, data not shown): no effect
- EDL muscle force (twitch and specific tetanic) ([5]; both doses, 4 wk): no effect
- Force decrease in EDL muscle from eccentric contraction ([5]; either dose, 12 wk, UNIBA): No protective effect
- Mechanical threshold: potential for fiber contraction, rheobase voltage ([6]; 50 mg/kg per day, all durations of depolarizing pulses): significant shift in the potential for fiber contraction toward WT values
- Mechanical threshold: rheobase voltage ([6]; printed 50 mg/kg per day): slight but nonsignificant effect
- Level of cytosolic Ca2+ vs mdx vehicle ([7]; 10 mg/kg per day): no difference
- Reduction in cytosolic Ca2+ vs mdx vehicle myofibers ([7]; 50 mg/kg per day): 25%
- Calpain activity in DIA [8]: trend toward a reduction
- Change in % damaged, total damaged gastrocnemius (%) ([9]; 10 mg/kg per day, AGA): 1%
- CNFs in DIA ([9]; 10 mg/kg, UNIBA): 62.4 ± 2.9%
- Percentage of regenerating area in GC ([9]; 50 mg/kg per day, 4 wk): significant increases
- Percentage of regeneration in DIA [9, 16]: increase in the percentage of regeneration
- Percentage of total damage in DIA [9, 16]: reduction in the percentage of total damage
- Percentage of total damage in GC ([9]; 50 mg/kg per day, 4 wk, significant): decreases
- Change in % damaged, total damaged DIA (%) ([9]; 50 mg/kg per day, AGA): −10* %
- Change in % damaged, total damaged gastrocnemius (%) ([9]; 50 mg/kg per day, AGA): 5%
- Change in % damaged, total damaged DIA (%) ([9]; 50 mg/kg per day, UNIBA): −19%
- CNFs in DIA ([9]; 50 mg/kg, UNIBA): 53.3 ± 2.5%
- Number of CNF vs normal fibers in DIA or GC ([9]; either dose, 4 wk): No marked differences
- CK level ([10]; 12 wk, UNIBA and AGA): no significant changes
- Serum level of CK vs mdx vehicle ([10]; either dosage, 4 wk): No significant change
- BNIP3 gene expression level vs mdx vehicle ([11]; 50 mg/kg per day, 4 wk): trend toward an increase
- Gene expression of RyR1 compared with WT mice ([11]; 50 mg/kg per day, 4 wk): significant increase
- Expression of RyR1, FKB1α, UTRN, MIOG, FSTN, TGF-β, or CYBB vs mdx vehicle ([11]; 10 or 50 mg/kg per day, 4 wk): No significant changes
- Expression level of RyR1, calstabin, or BNIP3 ([11]; any dose, 12 wk): No significant changes
- Skeletal muscle (GC) concentration (mean) ([12]; 10 mg/kg, 12 wk treatment): 0.552 µg/g
- Plasma concentration (mean) ([12]; 10 mg/kg, 12 wk treatment): 6125 ng/mL
- Skeletal muscle (GC) concentration (mean) ([12]; 50 mg/kg, 12 wk treatment): 1.716 µg/g
- Plasma concentration (mean) ([12]; 50 mg/kg, 12 wk treatment): 18775 ng/mL
- concentration at 2 h ([12]; gastrocnemius (GC) skeletal muscle, 10 mg/kg, Skeletal muscle (GC) concentration (mean), 4 wk treatment): 151 ng/g
- concentration at 2 h ([12]; gastrocnemius (GC) skeletal muscle, 10 mg/kg, Skeletal muscle (GC) concentration (mean), 12 wk treatment): 123 ng/g
- concentration at 2 h ([12]; gastrocnemius (GC) skeletal muscle, 50 mg/kg, Skeletal muscle (GC) concentration (mean), 4 wk treatment): 512 ng/g
- concentration at 2 h ([12]; gastrocnemius (GC) skeletal muscle, 50 mg/kg, Skeletal muscle (GC) concentration (mean), 12 wk treatment): 1160 ng/g
- concentration at 2 h ([12]; plasma, 10 mg/kg, Plasma concentration (mean), 10 mg/kg, 4 wk treatment, about 2 h after drinking water withdrawn): 881 ng/mL
- concentration at 2 h ([12]; plasma, 50 mg/kg, Plasma concentration (mean), 50 mg/kg, 4 wk treatment, about 2 h after drinking water withdrawn): 3020 ng/mL
- Heart mass normalized to body weight vs mdx vehicle ([13]; 10 mg/kg per day, 4 wk): lower normalized mean value
- Quadriceps mass, absolute and normalized ([13]; 10 mg/kg per day, 12 wk, UNIBA): significant increase
- Liver mass normalized to body weight ([13]; 50 mg/kg per day, 12 wk, UNIBA, n = 8): 56.39 ± 2.61 g/g × 1000
- Mass of various skeletal muscles ([13]; 4 wk): no drug effect
- Body weight vs mdx vehicle ([13]; 10 or 50 mg/kg per day, 4 wk, phase 1): no changes in body weight
- Body weight vs mdx vehicle ([13]; 12 wk, UNIBA and AGA, any time point): no changes in body weight
- Calstabin binding to PKA-phosphorylated RyR channels [14]: effectively re-establish calstabin binding
- Oral bioavailability [15]: good oral bioavailability
